In brackets after ≈: the same amount, converted by molar mass.

The subject of series [1] is Staphylococcus aureus. The experiment in a line: Potentiation of cefazolin-induced antibacterial activity against methicillin-resistant Staphylococcus aureus ATCC BAA-44 assessed as compound concentration required in combination with cefazolin to return MRSA sensitive concentration below 8 ug/ml after overnight incubation. The series is classed as functional. Put shortly:
(§1)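 Antibiotic held at fixed final level in MHB (amoxicillin/clavulanic acid 4/2 μg/mL; cefazolin 8 μg/mL); test compound (10 mg/mL DMSO stock) 2-fold serially diluted from 64 μg/mL top; final inoculum OD600 0.001; overnight at 37 °C with shaking; MRC = lowest compound concentration with no visible growth.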

Series [2] concerns Staphylococcus aureus. The series can be described thus: Potentiation of amoxicillin/clavulanic acid-induced antibacterial activity against methicillin-resistant Staphylococcus aureus NRS100 assessed as compound concentration required in combination with amoxicillin/clavulanic acid to return MRSA sensitive concentration below 4 ug/ml after overnight incubation. In kind it is functional. Put shortly:
as §1

Series [3] deals with Staphylococcus aureus. The experiment in a line: Antibacterial activity against methicillin-resistant Staphylococcus aureus NRS100 after 18 hrs by broth microdilution method. (Broth dilution looks for growth in wells or tubes with falling amounts of substance.)
A short description of series [4]: Cytotoxicity against human HeLa cells after 24 hrs by CellTiter-Glo luminescent cell viability assay. The series is classed as toxicity, cell-based. Put shortly:
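HeLa cells seeded at 20 000 cells/well in DMEM with 10% FCS and 1% penicillin/streptomycin, grown 16 h at 37 °C in 5% CO2. Medium then replaced and compounds added in DMSO (1 μL per 100 μL), final 0.5–32 μg/mL, triplicate. After 24 h at 37 °C, plates equilibrated to room temperature and CellTiter-Glo luminescence read.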
For orientation: ATP-based viability assays read luminescence as a measure of living cells.

For series [5], the system named is Staphylococcus aureus. The experiment in a line: Potentiation of methicillin-induced antibacterial activity against methicillin-resistant Staphylococcus aureus ATCC BAA-44 assessed as fold reduction in methicillin MIC at 20 uM after 18 hrs by broth microdilution method. The series is classed as functional.
Series [6] concerns Staphylococcus aureus. The experiment in a line: Potentiation of amoxicillin/clavulanic acid-induced antibacterial activity against methicillin-resistant Staphylococcus aureus ATCC BAA-44 assessed as fold reduction in amoxicillin/clavulanic acid MIC at 20 uM after 18 hrs by broth microdilution method. In kind it is functional.
Series [7] concerns Staphylococcus aureus. The experiment in a line: Potentiation of cefazolin-induced antibacterial activity against methicillin-resistant Staphylococcus aureus ATCC BAA-44 assessed as fold reduction in cefazolin MIC at 20 uM after 18 hrs by broth microdilution method. The series is classed as functional.
In series [8] the test system is Staphylococcus aureus. The series can be described thus: Potentiation of meropenem-induced antibacterial activity against methicillin-resistant Staphylococcus aureus ATCC BAA-44 assessed as fold reduction in meropenem MIC at 20 uM after 18 hrs by broth microdilution method. The series is classed as functional.
The subject of series [9] is Staphylococcus aureus. The experiment in a line: Potentiation of oxacillin-induced antibacterial activity against methicillin-resistant Staphylococcus aureus ATCC BAA-44 assessed as fold reduction in oxacillin MIC at 20 uM after 18 hrs by broth microdilution method. The series is classed as functional.
The subject of series [10] is Staphylococcus aureus. The experiment in a line: Potentiation of tetracycline-induced antibacterial activity against methicillin-resistant Staphylococcus aureus ATCC BAA-44 assessed as fold reduction in tetracycline MIC at 20 uM after 18 hrs by broth microdilution method. The series is classed as functional.
Series [11] concerns Staphylococcus aureus. The series can be described thus: Potentiation of ciprofloxacin-induced antibacterial activity against methicillin-resistant Staphylococcus aureus ATCC BAA-44 assessed as fold reduction in ciprofloxacin MIC at 20 uM after 18 hrs by broth microdilution method. The series is classed as functional.
Series [12] concerns Staphylococcus aureus. The experiment in a line: Potentiation of clindamycin-induced antibacterial activity against methicillin-resistant Staphylococcus aureus ATCC BAA-44 assessed as fold reduction in ciprofloxacin MIC at 20 uM after 18 hrs by broth microdilution method. The series is classed as functional.
Series [13] has as its system Staphylococcus aureus. The series can be described thus: Potentiation of erythromycin-induced antibacterial activity against methicillin-resistant Staphylococcus aureus ATCC BAA-44 assessed as fold reduction in erythromycin MIC at 20 uM after 18 hrs by broth microdilution method. In kind it is functional.
Series [14] has as its system Staphylococcus aureus. The series can be described thus: Potentiation of gentamycin-induced antibacterial activity against methicillin-resistant Staphylococcus aureus ATCC BAA-44 assessed as fold reduction in gentamycin MIC at 20 uM after 18 hrs by broth microdilution method. The series is classed as functional.
Series [15] concerns Staphylococcus aureus. The experiment in a line: Potentiation of streptomycin-induced antibacterial activity against methicillin-resistant Staphylococcus aureus ATCC BAA-44 assessed as fold reduction in streptomycin MIC at 20 uM after 18 hrs by broth microdilution method. The series is classed as functional.
Series [16] concerns Staphylococcus aureus. The series can be described thus: Potentiation of daptomycin-induced antibacterial activity against methicillin-resistant Staphylococcus aureus ATCC BAA-44 assessed as fold reduction in daptomycin MIC at 20 uM after 18 hrs by broth microdilution method. The series is classed as functional.
Series [17] concerns Staphylococcus aureus. The series can be described thus: Potentiation of amoxicillin/clavulanic acid-induced antibacterial activity against methicillin-resistant Staphylococcus aureus NRS-45898 assessed as compound concentration required in combination with amoxicillin/clavulanic acid to return MRSA sensitive concentration below 4 ug/ml after overnight incubation. The series is classed as functional. Put shortly:
as §1

The subject of series [18] is Staphylococcus aureus. The experiment in a line: Potentiation of amoxicillin/clavulanic acid-induced antibacterial activity against methicillin-resistant Staphylococcus aureus NRS-46070 assessed as compound concentration required in combination with amoxicillin/clavulanic acid to return MRSA sensitive concentration below 4 ug/ml after overnight incubation. In kind it is functional. Put shortly:
as §1

Series [19] has as its system Staphylococcus aureus. The experiment in a line: Potentiation of amoxicillin/clavulanic acid-induced antibacterial activity against methicillin-resistant Staphylococcus aureus NRS-46231 assessed as compound concentration required in combination with amoxicillin/clavulanic acid to return MRSA sensitive concentration below 4 ug/ml after overnight incubation. The series is classed as functional. Put shortly: as §1

In series [20] the test system is Staphylococcus aureus. The series can be described thus: Antibacterial activity against methicillin-resistant Staphylococcus aureus NRS-45898 after 18 hrs by broth microdilution method.
The test system of series [21] is Staphylococcus aureus. The experiment in a line: Antibacterial activity against methicillin-resistant Staphylococcus aureus NRS-46070 after 18 hrs by broth microdilution method.
Series [22] has as its system Staphylococcus aureus. The experiment in a line: Antibacterial activity against methicillin-resistant Staphylococcus aureus NRS-46231 after 18 hrs by broth microdilution method.
Series [23] deals with Staphylococcus aureus. The experiment in a line: Potentiation of cefazolin-induced antibacterial activity against methicillin-resistant Staphylococcus aureus ATCC BAA-44 assessed as fractional inhibitory concentration by checkerboard assay. In kind it is functional. Put shortly:
(§2)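 Checkerboard in MRSA; FICI = FICA + FICB, each FIC being the combination concentration (MRC) divided by that agent's MIC alone; FICI <0.5 taken as synergy.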

For series [24], the system named is Staphylococcus aureus. The series can be described thus: Potentiation of amoxicillin/clavulanic acid-induced antibacterial activity against methicillin-resistant Staphylococcus aureus ATCC BAA-44 assessed as fractional inhibitory concentration by checkerboard assay. The series is classed as functional. Put shortly: as §2

With `C=C1CCCC[C@@]23N(C(=O)OC)CC[C@@]12c1c(C)cc(C)cc1N3C`, the MRC in the series with Staphylococcus aureus [1] and in the series with Staphylococcus aureus [2] was 16 µg/mL each time. In the series on Staphylococcus aureus [3], the MIC was > 64 µg/mL. The compound further yielded a concentration for 50% growth inhibition (GI50) at 24 h in series [4] of 20 µg/mL (≈ 58.7 µM). In addition, the “fold change (FC)” value with Staphylococcus aureus [5] is reported as 16; in the series on Staphylococcus aureus [6], 8; in the series with Staphylococcus aureus [7], 16; with Staphylococcus aureus [8], 16; in the series with Staphylococcus aureus [9] it was 8; with Staphylococcus aureus [10], 2. Further, the “fold change (FC)” value in the series with Staphylococcus aureus [11] stood at 2; in the series on Staphylococcus aureus [12], 1; in the series with Staphylococcus aureus [13], 1; with Staphylococcus aureus [14] it was 1; in the series on Staphylococcus aureus [15], 1; in the series on Staphylococcus aureus [16], 1.
Regarding `C=C1CCC[C@@]23N(C(=O)OC)CC[C@@]12c1cc(C)ccc1N3C`, the MRC with Staphylococcus aureus [1] and in the series with Staphylococcus aureus [2] was 16 µg/mL throughout. The MIC in the series with Staphylococcus aureus [3] was > 64 µg/mL. This compound had a concentration for 50% growth inhibition (GI50) at 24 h in series [4] of 15 µg/mL (≈ 48 µM).
With `C=C1CCC[C@@]23N(C(=O)OC)CC[C@@]12c1c(C)cc(C)cc1N3C`, the figures for the MRC in the series on Staphylococcus aureus [1] and in the series with Staphylococcus aureus [2] were 16 µg/mL and 8 µg/mL, respectively. The MIC against Staphylococcus aureus [3] was > 64 µg/mL. Further, in series [4], the GI50 at 24 h came out at 40 µg/mL (≈ 123 µM).
As for `C=C1CCCC[C@@]23N(C(=O)OCC)CC[C@@]12c1cc(F)c(OC)cc1N3C`, the MRC in the series with Staphylococcus aureus [1] and in the series on Staphylococcus aureus [2] was >64 µg/mL in each case. For the same compound, the MIC with Staphylococcus aureus [3] was > 64 µg/mL. In addition, the concentration for 50% growth inhibition (GI50) at 24 h in series [4] is > 64 µg/mL.
Regarding `C=C1CCCC[C@]23N(C)c4cc(C)cc(C)c4[C@]12CCN3S(=O)(=O)c1ccc(Cl)cc1`, the MRC with Staphylococcus aureus [1] and with Staphylococcus aureus [2] was >64 µg/mL throughout. Also, in the series on Staphylococcus aureus [3], the MIC is > 64 µg/mL. The concentration for 50% growth inhibition (GI50) at 24 h in series [4] was > 64 µg/mL.
On to `C=C1CCCC[C@@]23N(C(=O)OCC)CC[C@@]12c1c(C)cc(C)cc1N3C`, for which the MRC with Staphylococcus aureus [1], in the series on Staphylococcus aureus [2], in the series with Staphylococcus aureus [17], in the series on Staphylococcus aureus [18] and with Staphylococcus aureus [19] was 2 µg/mL in each case. In addition, the MIC in the series on Staphylococcus aureus [3], against Staphylococcus aureus [20], in the series on Staphylococcus aureus [21] and against Staphylococcus aureus [22] was > 64 µg/mL in each case. Besides, the 50% growth inhibitory concentration (GI50) at 24 h in series [4] is 61 µg/mL (≈ 172 µM). Moreover, the “fractional inhibitory concentration index (FICI)” value in the series on Staphylococcus aureus [23] amounted to 0.078; in the series with Staphylococcus aureus [24], 0.127.
On to `C=C1CCCC[C@@]23N(C(=O)OC)CC[C@@]12c1c(C)cc(C)cc1N3CC`, for which the figures for the MRC with Staphylococcus aureus [1] and with Staphylococcus aureus [2] were 2 µg/mL and 4 µg/mL, respectively. For the same compound, the MIC with Staphylococcus aureus [3] was > 64 µg/mL. In series [4], this compound displayed a concentration for 50% growth inhibition (GI50) at 24 h of 30 µg/mL (≈ 84.6 µM).
For `C=C1CCCC[C@@]23NCC[C@@]12c1c(C)cc(C)cc1N3C` the same measures were 32 µg/mL, 64 µg/mL, > 64 µg/mL and 26 µg/mL (≈ 92.1 µM).
For `C=C1CCCC[C@@]23N(C(=O)C(F)(F)F)CC[C@@]12c1c(C)cc(C)cc1N3C` the same measures were >64 µg/mL, >64 µg/mL, > 64 µg/mL and > 64 µg/mL.
For the compound `C=C1CCCC[C@@]23N(C(=O)OC)CC[C@@]12c1cc(Cl)ccc1N3C`, the MRC in the series with Staphylococcus aureus [1] is 8 µg/mL; with Staphylococcus aureus [2], 4 µg/mL. For the same compound, in the series on Staphylococcus aureus [3], the MIC is > 64 µg/mL. The compound also came in with a GI50 at 24 h in series [4] of 53 µg/mL (≈ 153 µM).
With `C=C1CCCC[C@@]23N(C(=O)NCc4ccccc4)CC[C@@]12c1c(C)cc(C)cc1N3C`, the MRC in the series with Staphylococcus aureus [1] and with Staphylococcus aureus [2] was >64 µg/mL each time. Also, in the series with Staphylococcus aureus [3], the MIC is > 64 µg/mL. Besides, the GI50 at 24 h in series [4] is > 64 µg/mL.
For `C=C1CCC[C@@]23N(C(=O)OCC)CC[C@@]12c1cc(Cl)ccc1N3C`, the MRC turned out to be 16 µg/mL with Staphylococcus aureus [1] and 8 µg/mL with Staphylococcus aureus [2]. Further, in the series with Staphylococcus aureus [3], the MIC was > 64 µg/mL. For the same compound, halving of growth in [4] (GI50 at 24 h) required 41 µg/mL (≈ 118 µM).

As a reminder, the GI50 is the concentration at which growth is held to half of that of the control. Read a low GI50 as more potent growth inhibition.
